pIC50: −log10 of the molar value.
Key:
Mus musculus [1] = test: (§1) Toxicity in po dosed mouse; type: organism-based; details: in vivo
Outline: (§2)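 Acute toxicity was tested in mice given the compound orally. The LD50 was reported in mg/kg or g/kg.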

[2] = target: Sodium-dependent serotonin transporter (Rattus norvegicus, UniProt P31652); test: Inhibition of [3H]5HT reuptake at rat brain frontal cortex serotonin transporter; type: tissue-based
Outline: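 Rats were decapitated and the frontal cortex was dissected on ice. The tissue was homogenised in ice-cold 0.32 M sucrose and spun at 1500g for 10 min, then the supernatant at 20,000g for 30 min (4 °C). Synaptosomes were preincubated with compound for 5 min at 37 °C. [3H]-5-HT (300 nM) was added for 5 min at 37 °C. The reaction was stopped on ice, then filtered and counted. Active uptake was taken as the 37 °C minus 0 °C difference.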

Transporter = Transporter (Rattus norvegicus, UniProt Q63380); test: Inhibition of [3H]norepinephrine reuptake at rat brain frontal cortex norepinephrine transporter; type: tissue-based
Chain of Transporter (Q63380 whole entry): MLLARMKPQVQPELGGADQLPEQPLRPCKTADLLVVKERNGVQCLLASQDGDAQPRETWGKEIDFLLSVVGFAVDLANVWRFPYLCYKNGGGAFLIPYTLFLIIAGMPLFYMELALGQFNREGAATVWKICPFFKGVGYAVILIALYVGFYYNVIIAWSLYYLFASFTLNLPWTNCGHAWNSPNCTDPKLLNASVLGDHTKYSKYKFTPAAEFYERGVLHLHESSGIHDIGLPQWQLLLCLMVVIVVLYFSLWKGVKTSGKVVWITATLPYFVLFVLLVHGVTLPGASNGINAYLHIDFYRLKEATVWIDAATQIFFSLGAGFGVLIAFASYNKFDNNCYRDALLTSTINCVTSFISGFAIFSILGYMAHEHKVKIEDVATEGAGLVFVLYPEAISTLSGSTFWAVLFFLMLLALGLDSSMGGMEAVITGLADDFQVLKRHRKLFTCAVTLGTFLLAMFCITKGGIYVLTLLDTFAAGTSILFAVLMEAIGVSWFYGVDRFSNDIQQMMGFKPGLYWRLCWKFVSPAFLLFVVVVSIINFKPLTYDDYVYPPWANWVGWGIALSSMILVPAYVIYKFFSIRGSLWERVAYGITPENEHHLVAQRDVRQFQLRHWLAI
Outline: (§3)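 Rat frontal cortex synaptosomes prepared at 4 °C: tissue homogenized in ice-cold 0.32 M sucrose, spun at 1500g for 10 min, and the supernatant spun at 20,000g for 30 min. The pellet was resuspended in buffer and protein measured. Synaptosomes were preincubated with compound 5 min at 37 °C, then given 300 nM [3H]-DA or [3H]-NA for 5 min at 37 °C. Uptake was stopped on ice and samples filtered and washed with artificial cerebral fluid before scintillation counting. Active uptake was taken as the 37 °C minus 0 °C difference.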

[3] = target: Sodium-dependent dopamine transporter (Rattus norvegicus, UniProt P23977); test: Inhibition of [3H]dopamine reuptake at rat brain frontal cortex dopamine transporter; type: tissue-based; outline: as §3
Chain of Sodium-dependent dopamine transporter (P23977 whole entry): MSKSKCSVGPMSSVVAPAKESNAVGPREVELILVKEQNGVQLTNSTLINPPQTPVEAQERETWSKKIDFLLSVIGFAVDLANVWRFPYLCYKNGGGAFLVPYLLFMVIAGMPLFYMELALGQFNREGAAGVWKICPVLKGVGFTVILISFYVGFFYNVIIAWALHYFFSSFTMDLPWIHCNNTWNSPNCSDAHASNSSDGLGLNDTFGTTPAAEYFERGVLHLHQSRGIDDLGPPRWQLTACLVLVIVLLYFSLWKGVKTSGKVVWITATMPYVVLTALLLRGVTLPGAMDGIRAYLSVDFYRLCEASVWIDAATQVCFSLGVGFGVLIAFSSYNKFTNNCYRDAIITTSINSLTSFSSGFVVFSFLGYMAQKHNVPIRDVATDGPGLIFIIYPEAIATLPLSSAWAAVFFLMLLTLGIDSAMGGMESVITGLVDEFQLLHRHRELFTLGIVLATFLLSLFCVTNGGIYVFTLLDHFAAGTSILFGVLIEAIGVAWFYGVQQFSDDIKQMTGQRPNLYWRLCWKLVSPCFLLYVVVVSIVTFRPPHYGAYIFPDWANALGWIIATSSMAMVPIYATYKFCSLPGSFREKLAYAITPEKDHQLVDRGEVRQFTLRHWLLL

Mus musculus [4] = test: Antidepressant activity in po dosed mouse by forced tail suspension assay; type: functional
Outline: (§4)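 Mice received a single oral dose of each isomer; the ED50 (mg/kg) was derived from the forced swimming and tail suspension tests.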

Mus musculus [5] = test: Antidepressant activity in po dosed mouse by forced swimming test; type: functional; outline: as §4
[6] = as §1; type: organism-based; details: in vivo; outline: as §2

Chain of Sodium-dependent serotonin transporter (P31652 whole entry): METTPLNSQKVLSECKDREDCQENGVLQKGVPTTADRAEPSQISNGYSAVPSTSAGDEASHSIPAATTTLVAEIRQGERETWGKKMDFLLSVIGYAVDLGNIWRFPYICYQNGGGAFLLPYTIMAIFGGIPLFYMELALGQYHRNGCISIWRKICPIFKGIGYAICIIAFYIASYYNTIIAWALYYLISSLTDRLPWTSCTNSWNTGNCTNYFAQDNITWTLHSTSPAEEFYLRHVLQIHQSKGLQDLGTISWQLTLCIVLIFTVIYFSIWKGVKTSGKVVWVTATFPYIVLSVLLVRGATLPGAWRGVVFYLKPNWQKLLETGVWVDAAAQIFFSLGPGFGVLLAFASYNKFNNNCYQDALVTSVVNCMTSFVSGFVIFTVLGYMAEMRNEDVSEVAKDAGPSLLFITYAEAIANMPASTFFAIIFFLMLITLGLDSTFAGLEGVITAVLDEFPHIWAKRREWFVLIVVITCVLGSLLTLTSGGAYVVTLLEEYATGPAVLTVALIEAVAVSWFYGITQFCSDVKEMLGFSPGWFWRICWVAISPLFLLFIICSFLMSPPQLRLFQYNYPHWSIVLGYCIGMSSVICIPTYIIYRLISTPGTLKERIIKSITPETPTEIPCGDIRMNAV

Row | SMILES | LD50 (Mus musculus [1]) | pIC50 [2] | pIC50 (Transporter) | pIC50 [3] | ED50 (Mus musculus [4]) | ED50 (Mus musculus [5]) | LD50 [6]
1 | COc1ccc2cc([C@H](O)[C@@H](C)N3CCN(Cc4ccccc4)CC3)ccc2c1Cl (racemic) | > 220 mg/kg |  |  |  |  |  | 
2 | COc1ccc2cc([C@H](O)[C@H](C)N3CCN(Cc4ccccc4)CC3)ccc2c1Cl (racemic) | > 1500 mg/kg |  |  |  |  |  | 
3 | COc1ccc2cc([C@H](O)[C@H](C)N3CCN(Cc4ccccc4)CC3)ccc2c1Cl | 300 mg/kg | 6.08 | 6.37 | < 3.00 | 27.9 mg/kg |  | 
4 | COc1ccc2cc([C@H](O)[C@@H](C)N3CCN(Cc4ccccc4)CC3)ccc2c1Cl | 1171 mg/kg | 6.26 | 5.15 | 5.00 | 16.5 mg/kg | 24.5 mg/kg | 
5 | COc1ccc2cc([C@@H](O)[C@H](C)N3CCN(Cc4ccccc4)CC3)ccc2c1Cl |  |  | 6.73 |  | 12.6 mg/kg |  | 1030 mg/kg
6 | COc1ccc2cc([C@@H](O)[C@@H](C)N3CCN(Cc4ccccc4)CC3)ccc2c1Cl |  | 6.43 | 5.90 | < 3.00 | 24.5 mg/kg |  | 200 mg/kg
